# Shown are actives, neighbours in structure and some others; about 1.8% of the full set was active somewhere.
# DDE Tn6 FP inh – disrupts Tn6 cyclic peptide binding to fibrin D-Dimer-E complex. P02675. Fibrin DD(E) TRITC-Tn6 fluorescence polarization displacement. inhibition, % at 8.3 µM. 370,000 tested, 0.21% active;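 active means inhibition above a per-campaign cutoff: mean of compounds within control limits plus 3 SD, cut at about 15% in these data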;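 further: 0% = median of all compound wells on the plate and 100% = blocking peptide control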
# Target sequence (P02675 whole entry, looked up): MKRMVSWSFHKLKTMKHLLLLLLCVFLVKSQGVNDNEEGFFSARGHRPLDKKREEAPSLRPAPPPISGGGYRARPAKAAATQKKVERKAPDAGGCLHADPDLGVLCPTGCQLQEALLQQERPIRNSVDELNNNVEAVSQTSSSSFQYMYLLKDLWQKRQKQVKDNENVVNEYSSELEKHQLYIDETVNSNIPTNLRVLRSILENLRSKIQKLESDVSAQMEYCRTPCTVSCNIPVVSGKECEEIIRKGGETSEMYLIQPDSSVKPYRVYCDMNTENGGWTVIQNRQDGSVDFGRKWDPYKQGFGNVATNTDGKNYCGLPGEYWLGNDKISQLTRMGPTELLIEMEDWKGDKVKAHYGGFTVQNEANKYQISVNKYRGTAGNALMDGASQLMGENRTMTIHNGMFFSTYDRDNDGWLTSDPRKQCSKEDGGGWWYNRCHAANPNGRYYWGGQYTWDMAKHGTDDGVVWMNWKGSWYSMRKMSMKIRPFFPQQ
# TCR-CD3 inh – inhibitors of human TCR-CD3 interaction; TAMRA-labeled TCR probe fluorescence, biochemical; inhibition, % at 9.4 µM; 360,000 tested, 0.37% active; AID 651800;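 further: recombinant mutant TCR 2C K166C tagged with TAMRA read by polarization; 0% = receptor in buffer alone and 100% = receptor with positive control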
# HTRA1 inh – blocks human HTRA1 serine peptidase | Q92743 | 340,000 tested, 0.5% active | recombinant HTRA1, FP-rhodamine activity-based probe, fluorescence polarization | AID 504803 | inhibition, % at 5.96 µM; in the data active means inhibition above about 36%;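 further: 0% = enzyme with DMSO and 100% = wells lacking enzyme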
# Tn7 DDE FP – DD(E)-Tn7 binding inhibition, primary FP screen | P02675 | 370,000 tested, 0.13% active | inhibition, % at 8.3 µM | FP displacement of FITC-Tn7 peptide from fibrin DD(E); 0% = median of compound wells per plate;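 active means inhibition above the mean of compounds falling within the control limits plus 3 SD of them, cut at about 14% in these data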;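 further: 0% = plate median of compound wells and 100% = 10 µM Aha-Tn7 peptide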
#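 Measure: % inhibition scaled between sample-field median and high-control FP; Test system: human fibrin DD(E); Quantity: 2 µM final DD(E) protein; Doses: one dose, 8.3 µM nominal; Schedule: compound with protein 10 min, then 3 h after probe, room temperature; Detection: fluorescence polarization; Medium: Tris buffer with calcium and detergent, pH 7.8.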
# ABHD4 inh – inhibits mouse alpha/beta hydrolase domain 4. 370,000 tested, 0.54% active. inhibition, % at 8.92 µM. purified mABHD4, FP-Rh probe fluorescence polarization. Q8VD66. AID 720543;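 active means inhibition exceeding the mean over every tested compound plus 3 SD, cut at about 30% in these data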;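 further: 0% = plate median of compound wells and 100% = S159A mutant with DMSO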
#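 Test system: mouse ABHD4 enzyme, wild type. Reagent: FP-Rh fluorescent activity-based probe, added after compound pre-incubation. Timing: pre-incubation 45 min, probe exposure 60 min, at 25 °C. Technique: FP readout, ex 525 nm / em 598 nm. Benchmarks: high control S159A mutant with DMSO, low control median of compound wells.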
# SIAE inh – blocks human sialic acid acetylesterase. 370,000 tested, 0.69% active. SIAE FP-Rh probe binding, fluorescence polarization. Q9HAT2. inhibition, % at 9.66 µM;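 active means inhibition above a cutoff: mean of compounds within the control limits plus 3 SD of those, cut at about 17% in these data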;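 further: 0% = plate median of compound wells and 100% = probe without SIAE protein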
# BSA probe FL – interferes with TAMRA-BSA probe, flagging TCR-CD3 hits. shares compounds with TCR-CD3 inh. TAMRA-labeled BSA probe fluorescence counterscreen. inhibition, % at 9.4 µM. 1,200 tested, 10% active. AID 652035; in the data active means inhibition above about 23%;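 further: 0% = buffer low control and 100% = reference high control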
# TCR-CD3 inh conf – confirmation of human TCR-CD3 interaction inhibitors | shares compounds with TCR-CD3 inh | TAMRA-labeled TCR probe fluorescence binding assay | inhibition, % at 9.4 µM | 1,200 tested, 48% active | AID 652036
# Numbers without * were called inactive; . = not tested or not shown. Unless noted, no stated cut-off is given here; in the data, active means inhibition above about 19%; inactive means the rest.
SMILES,DDE Tn6 FP inh,TCR-CD3 inh,HTRA1 inh,Tn7 DDE FP,ABHD4 inh,SIAE inh,BSA probe FL,TCR-CD3 inh conf
COc1cc2ccccc2cc1C(=O)NNC(=O)c1ccccc1O,0,34*,27,3,10,0,-6,25*
O=c1c2c(-c3ccccc3)csc2ncn1/N=C/c1cccc([N+](=O)[O-])c1O,2,29*,3,-4,14,1,-14,31*
COc1cc2cc3c(N)c(C(=O)Nc4sc(C)c(C)c4C#N)sc3nc2cc1OC,3,24*,12,-3,-10,-34,-14,3
COc1cc(C=Nn2c(-c3ccccc3F)n[nH]c2=S)ccc1OCc1ccccc1,5,.,.,-1,-9,4,.,.
CC(C)c1ccc(NC(=O)C(c2ccccc2)N2CCOCC2)cc1 (configuration not stated),-4,24*,-4,6,-11,1,11,8
Cc1csc(N/N=C/c2ccccn2)n1,-7,0,8,-2,15,-8,.,.
CC(C)CCNC(=O)C1CCN(S(=O)(=O)c2ccc3c(c2)CC(C)N3C(=O)C2CC2)CC1 (configuration not stated),9,-4,-8,-2,-4,1,.,.
COc1ccccc1/C=C1\SC(=S)N(CCC(=O)NNC(=O)c2ccccc2OC)C1=O,-4,28*,25,0,2,-1,-10,19
CCOc1ccccc1C(=O)Nc1ccc(C(=O)NCC2COc3ccccc3O2)cc1 (configuration not stated),1,.,.,-1,0,2,.,.
C/C(=N\NC(=O)c1ccccc1O)c1cccc(NC(=O)c2ccccc2)c1,-2,7,20,-3,4,6,.,.
CN(CCO)c1nc(N)c2c(N)nc3c(c2c1C#N)CC(=O)N3Cc1cccs1,-7,21*,13,-2,21,1,-6,3
Cc1ccc(F)cc1C(=O)N(Cc1ccccn1)CC1CCCO1 (configuration not stated),4,.,.,-8,1,7,.,.
CC(=O)c1cc(-c2ccccc2)c(=O)n2c1CCC2,-5,.,.,7,3,0,.,.
COc1ccccc1C(=O)NNC(=O)c1ccc(NC(=O)CC(C)C)cc1,0,31*,-10,-5,-1,2,1,32*
O=C(O)CC(C(=O)O)N1C(=O)/C(=C/c2ccc(-c3nc4ccccc4s3)o2)SC1=S (configuration not stated),-12,22*,15,-2,38*,4,-15,26*
CNC(=O)COc1ccc(Cl)c2cccnc12,-3,3,-1,2,5,4,.,.
Oc1ccc2ccccc2c1N=Nc1ccc(F)cc1,-5,-2,8,-8,-4,-14,.,.
O=C(NNC(=S)Nc1ccccc1)NNC(=S)Nc1ccccc1,0,30*,15,4,12,10,-2,17
CCOc1ccc(CCNC(=O)c2ccc3[nH]ccc3c2)cc1OCC,1,.,.,4,0,0,.,.
O=C(O)c1ccc(-n2cccc2/C=N\NC(=O)c2cc3cc(Br)ccc3o2)cc1,-11,29*,-17,-3,-2,-3,-6,37*
O=C(COC(=O)c1cc(-c2cccs2)nn1-c1ccccc1)Nc1ccc(F)c([N+](=O)[O-])c1,-2,21*,-44,3,-24,-59,0,2
Cc1ccccc1NS(=O)(=O)c1ccc(C(=O)N2CCC2)cc1,-3,20*,2,-12,5,-10,2,1
O=C(NNC(=O)c1ccccc1OCc1ccccc1)c1ccccc1O,4,33*,29,4,8,5,-17,19*

# Screening data as filed in PubChem BioAssay.
